# TPT1 inhibitor = Candida albicans TPT1 enzyme inhibitors, primary screen, biochemical, fluorescence polarization. recombinant caTPT1, FP RNA substrate dephosphorylation. 300,000 compounds, 0.81% hits. inhibition, % at 5 µM;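 active = inhibition above the mean of all tested compounds plus 3 SD, set per screening campaign, cut at about 24% in these data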;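 also: plate controls were DMSO alone for no effect and ferristatin control at 100 nM for full effect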
# HNF4A DNA FP = change in binding of human HNF4A to DNA, primary screen, biochemical, fluorescence polarization, FITC-DNA; 360,000 compounds, 0.3% hits; activity change, % at 10 µM; 1 h; AID 1224865, 2016; Hepatocyte nuclear factor 4-alpha (Homo sapiens), P41235; in the data active = activity change above about 30%, passing the limit was not always enough
# CSN inh = inhibitors of CSN-mediated cullin deneddylation, primary screen, biochemical, fluorescence polarization, uHTS; COP9 signalosome complex subunit 5 (Homo sapiens), Q92905; Purified CSN, SCF-Nedd8-OG deneddylation; inhibition, % at 12.5 µM; 360,000 compounds, 0.38% hits; AID 651999, 2013;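 active = pattern-corrected inhibition above about 35%, with an unprinted fluorescence ratio check between 0.5 and 1.5, limit read from the data, passing the limit was not always enough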;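 also: 0% = enzyme with substrate and 100% = substrate without enzyme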
# Target sequence (Q92905 whole entry, looked up, one chain of several): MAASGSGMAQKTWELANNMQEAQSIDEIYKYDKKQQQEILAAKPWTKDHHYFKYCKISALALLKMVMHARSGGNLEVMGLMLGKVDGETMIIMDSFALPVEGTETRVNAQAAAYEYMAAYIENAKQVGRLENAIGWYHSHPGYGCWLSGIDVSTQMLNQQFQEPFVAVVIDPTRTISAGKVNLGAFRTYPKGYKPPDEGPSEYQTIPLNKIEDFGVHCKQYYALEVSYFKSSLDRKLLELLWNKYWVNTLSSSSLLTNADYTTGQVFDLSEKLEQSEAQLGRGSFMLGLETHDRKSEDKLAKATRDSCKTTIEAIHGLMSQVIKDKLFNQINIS
#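 Test system: purified human Csn5 enzyme expressed in HEK293T cells. Amount: 0.24 nM enzyme. Reagent: SCFSkp2-Nedd8OG substrate at 10 nM final. Schedule: 90 min incubation of compound, enzyme and substrate at room temperature. Detection: fluorescence polarization. Read-out: % inhibition of substrate cleavage by Csn5.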
# Rpn11 inh = Rpn11 (PSMD14) deubiquitinase inhibitors, primary screen, biochemical, fluorescence polarization, uHTS; 26S proteasome non-ATPase regulatory subunit 14 (Homo sapiens), O00487; human 26S proteasome, Ub4-pepOG fluorescence polarization; 20S core pre-blocked with epoxomicin; inhibition, % at 20 µM; 360,000 compounds, 0.59% hits; AID 588493, 2011;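 active = inhibition at 20 µM, scaled to each plate's controls, above about 33%, limit read from the data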
# Target sequence (O00487 whole entry, looked up): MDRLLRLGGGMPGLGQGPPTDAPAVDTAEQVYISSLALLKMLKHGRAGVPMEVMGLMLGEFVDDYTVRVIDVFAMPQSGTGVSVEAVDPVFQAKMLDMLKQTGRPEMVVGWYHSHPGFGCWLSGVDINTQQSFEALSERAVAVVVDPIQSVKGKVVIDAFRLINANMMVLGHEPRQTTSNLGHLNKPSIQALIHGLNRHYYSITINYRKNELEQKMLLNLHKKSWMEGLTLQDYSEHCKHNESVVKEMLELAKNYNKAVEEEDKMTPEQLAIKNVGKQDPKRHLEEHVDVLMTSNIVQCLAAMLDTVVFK
# Myeloid diff MLP = induction of myeloid progenitor differentiation, primary screen, cell-based, flow cytometry, MLPCN library | AID 624256, 2012 | ER-HoxA9 myeloid progenitors, lysozyme-GFP differentiation | calls only at 10 µM | 360,000 compounds, 1% hits;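 active = normalized GFP-positive differentiation at or above the plate's own cutoff, the solvent-only control mean plus 3 SD; inconclusive = no clear call, values can overlap the other calls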;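 also: cells exposed to compound for four days before flow analysis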
# Starred values were filed as active, the others as inactive; i = inactive; ? = inconclusive; . = no result given; + = active, no number. Hits are enriched below; roughly 2.3% of the tested compounds scored in any of these assays.
SMILES,TPT1 inhibitor,HNF4A DNA FP,CSN inh,Rpn11 inh,Myeloid diff MLP
COc1ccc(-c2nc(C)ncc2N=Nc2ccccc2)cc1,-1.4,0.3,-0.5,1.8,i
C=CCSc1nc(N)c(C#N)c(-c2ccc(C)cc2)c1C#N,-2.4,0.2,0.5,-0.3,+
CC(C)CC(C(=O)NCC1CCCO1)N(C(=O)Cn1nnc(-c2ccc(F)cc2)n1)c1cccc(C(F)(F)F)c1 (stereo unspecified),-3.9,1.0,1.8,-3.8,i
O=C(c1ccccc1F)N1CCCc2ccccc21,-0.4,0.6,3.8,-5.5,+
CCN(C[C@H]1N[C@@](CC)(C(=O)OC)[C@H]2C(=O)N(Cc3ccccc3)C(=O)[C@@H]12)C(=O)Nc1ccc(C)cc1,.,3.6,-3.5,5.0,+
N#Cc1ccc(COc2ccc(CCO)cc2-n2nc3ccccc3n2)cc1,4.6,-0.8,100.3*,-3.1,i
Cc1ccc(N(C(=O)c2csnn2)C(C(=O)NC2CCCCC2)c2ccccn2)cc1 (stereo unspecified),-4.4,-0.4,3.2,-0.4,i
CC1(c2ccccc2)NC(=O)N(CC(=O)Nc2ccc(Cl)c(S(=O)(=O)N3CCCCC3)c2)C1=O (stereo unspecified),-3.2,1.6,3.0,7.5,+
O=C(/C=C/c1ccc([N+](=O)[O-])s1)N1CCCC1,0.6,3.2,-5.7,0.9,+
Cc1[nH]c(=O)[nH]c(=O)c1NC(=O)c1sc2nc3c(C)cccc3cc2c1N,6.0,6.5,0.1,20.5,+
CSc1nc(N)nc(SCC(=O)Nc2cccc(F)c2)c1C#N,-0.8,-3.0,-10.0,-1.9,i
O=C1/C(=C\c2ccc(Cl)cc2)CCC1CNc1ccc(Cl)cc1 (stereo unspecified),.,6.9,17.4,13.6,+
CC(Nc1ccc(Cl)cc1)c1cc(Cl)ccc1O (stereo unspecified),-3.7,9.6,-2.9,-0.2,i
CCOc1ncccc1C(=O)NCc1ccccc1F,0.2,3.3,-3.9,-3.4,i
O=C(Cn1cc([N+](=O)[O-])cn1)NCc1cc2ccccc2[nH]1,0.6,-1.0,-3.6,-4.5,i
CCCc1nc2sc3c(c2c(=O)[nH]1)CCCC3,-3.9,0.6,-1.0,3.6,i
COc1ccc(-c2cc(C(F)(F)F)nc(SCCC(=O)N3CCN(C)CC3)n2)cc1,.,1.6,-0.3,-0.5,i
O=C(C1CCCN(S(=O)(=O)c2cccc3nonc23)C1)N1CCN(c2cccc(Cl)c2)CC1 (stereo unspecified),-3.3,6.0,4.3,0.1,+
c1ccc(-c2cnn3c(-c4ccccc4)c(-c4ccccc4)nc3n2)cc1,.,-94.6,-95.4,12.5,+
FC(F)Sc1ccc(-n2cc(-c3ccc(Cl)cc3)[n+]3c2CCC3)cc1,1.3,-0.7,3.1,-5.8,i
COc1ccc([C@H]2CC(=O)C=C(c3cc(OC)ccc3OC)C2)cc1,.,-6.0,0.3,-4.6,+
CC(=O)Nc1ccc(S(=O)(=O)N(C)Cc2cnn(C)c2)cc1,-0.2,-1.9,-0.3,-1.8,i
Cc1c(C(=O)N2CCC[C@H]2CO)oc2c(F)cccc12,-2.2,7.3,-3.7,2.6,i
COc1cc(OC)c(N2CC(C(=O)Nc3cccc(C(=O)NC4CC4)c3)CC2=O)cc1Cl (stereo unspecified),.,4.0,-0.9,-2.0,i
Cc1cc(-c2ccc(N=Nc3c(S(=O)(=O)O)cc4cc(S(=O)(=O)O)cc(N)c4c3O)c(C)c2)ccc1N=Nc1c(S(=O)(=O)O)cc2cc(S(=O)(=O)O)cc(N)c2c1O,80.0*,.,.,.,.
SMILES,TPT1 inhibitor,HNF4A DNA FP,CSN inh,Rpn11 inh,Myeloid diff MLP
COC(=O)c1ccccc1NC(=O)c1cnn2c(C)cc(C)nc12,-0.9,-1.1,-3.5,0.1,i
O=C1OC(c2ccccc2)(c2ccc3cc(O)ccc3c2)c2ccccc21 (stereo unspecified),.,-3.0,-1.5,8.2,+
CC(=O)OCCCN1c2ccccc2Nc2nnc(-c3ccccc3)cc21,-2.8,1.0,-0.8,0.5,+
COc1ccc(S(=O)(=O)N(C)C[C@@H]2OCCCC[C@H](C)Oc3ccc(NC(=O)Nc4ccc(C(F)(F)F)cc4)cc3C(=O)N([C@H](C)CO)C[C@H]2C)cc1,.,-1.0,-0.4,2.9,i
CCc1ccccc1NC(=O)CN1CCN(CC(=O)Nc2ccc3c(c2)OC2(CCCCC2)O3)CC1,.,-0.5,45.9*,6.4,i
CC(C)Oc1ccc(S(=O)(=O)N2CCOCC2)cc1NC(=O)CSC(=S)N1CCCC1,.,3.3,2.3,9.8,+
CCCCCCCSc1ncnc2[nH]ncc12,.,-1.5,0.1,4.3,i
N#C/C(=C\c1cc(Cl)ccc1O)C(=O)NC1CCCCC1,-1.6,-2.6,1.2,-2.0,i
C(=N\NC1=Nc2cccc3cccc1c23)/c1ccccn1,.,54.4*,14.5,.,i
COc1ccc(-c2nnc(SCc3csc(N)n3)n2C)cc1,-0.9,37.4*,-4.7,5.2,i
N/C(Cc1nc2ccccc2s1)=N\O,13.2,6.8,6.4,12.6,+
Cc1ccc(NC2=CC(=O)CC(C)(C)C2)c(N)c1,-5.3,-26.4,-12.4,-8.7,+
CCOc1cc(C)c(S(=O)(=O)NC2CC(C)(C)NC(C)(C)C2)cc1C,5.5,-2.5,0.7,-1.8,i
NC(N)=NC(=S)Nc1ccc(Cl)cc1,.,0.8,-3.7,1.3,i
C=CCn1c(SCC(=O)c2c(C)[nH]c3ccccc23)nnc1-c1ccncc1,-8.2,4.9,36.1*,-6.9,i
O=C(NCC1c2ccccc2CCN1C(=O)CN1C(=O)c2ccccc2C1=O)C1CCCCC1 (stereo unspecified),-1.7,-2.6,-4.9,-0.6,i
COc1ccccc1CNC(=O)COC(=O)COc1ccccc1Cc1ccccc1,0.5,-0.3,-0.9,-9.0,i
C#CCOCCOCCOCCNc1nc(N2CCN(C(=O)CCCCCCCCCCNC(=O)[C@H](CCCCN)n3cc(CCO)nn3)CC2)nc(N2CCN(C(=O)CCCCCCCCCCNC(=O)[C@H](CCCN=C(N)N)n3cc(C[C@@H](C)CC)nn3)CC2)n1,4.7,163.8,109.0*,77.4*,i
N#C/C(=C\c1ccc(C(=O)O)cc1)c1nc2sc3c(c2c(=O)[nH]1)CCCC3,.,11.1,70.4*,.,i
CCc1ccc(S(=O)(=O)N/N=C\c2ccc3c(c2)OCO3)cc1,-1.2,0.9,-2.9,-6.3,i
COc1ccc(NC(=O)C(c2cc3ccccc3o2)n2c(=O)c(-c3cc4ccccc4[nH]3)nc3ccccc32)cc1 (stereo unspecified),.,5.5,0.1,.,i
CN1CCN(c2ccc(NS(=O)(=O)c3ccc(Cl)cc3)cn2)CC1,-14.7,-1.3,-1.1,0.6,+

# Compound activity: PubChem BioAssay, several laboratories
